# Results taken from ChEMBL document CHEMBL2157987, “Benzimidazole bearing oxadiazole and triazolo-thiadiazoles nucleus: design and synthesis as anticancer agents” (2012).
# What was measured:
# Type in all cases: functional
# SK-MEL-2 = assay: Cytotoxicity against human SK-MEL-2 cells after 48 hrs by SRB assay; conditions: SK-MEL-2, 48 h
# Outline: (§1)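 Five-dose NCI-60 panel screen: cells grown in RPMI 1640 with 5% FBS and 2 mM L-glutamine, preincubated 24 h at 37 °C, 5% CO2. Five 10-fold dilutions, 0.01–100 µM, applied for 48 h. Fixed with cold TCA (10% final), stained with 0.4% SRB, absorbance read at 515 nm. GI50, TGI and LC50 were taken from log concentration versus % growth curves using time-zero plates.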
# OVCAR-3 = assay: Cytotoxicity against human OVCAR3 cells after 48 hrs by SRB assay; conditions: OVCAR-3, 48 h; outline: as §1
# IGROV-1 = assay: Cytotoxicity against human IGROV1 cells after 48 hrs by SRB assay; conditions: IGROV-1, 48 h; outline: as §1
# NCI-H522 = assay: Cytotoxicity against human NCI-H522 cells after 48 hrs by SRB assay; conditions: NCI-H522, 48 h; outline: as §1
# NCI-H460 = assay: Cytotoxicity against human NCI-H460 cells after 48 hrs by SRB assay; conditions: NCI-H460, 48 h; outline: as §1
# HT-29 = assay: Cytotoxicity against human HT-29 cells after 48 hrs by SRB assay; conditions: HT-29, 48 h; outline: as §1
# 786-0 = assay: Cytotoxicity against human 786-0 cells after 48 hrs by SRB assay; conditions: 786-0, 48 h; outline: as §1
# CAKI-1 = assay: Cytotoxicity against human Caki1 cells after 48 hrs by SRB assay; conditions: CAKI-1, 48 h; outline: as §1
# HCT-15 = assay: Cytotoxicity against human HCT15 cells after 48 hrs by SRB assay; conditions: HCT-15, 48 h; outline: as §1
# SK-OV-3 = assay: Cytotoxicity against human SKOV3 cells after 48 hrs by SRB assay; conditions: SK-OV-3, 48 h; outline: as §1
# A498 = assay: Cytotoxicity against human A498 cells after 48 hrs by SRB assay; conditions: A498, 48 h; outline: as §1
# [1] = read-out: LC50 (the source's name)
# [2] = read-out: pLC50 (the source's name) (converted)
smiles,measurement,setting,value
Nc1cc(Br)c(-c2nnc(CCC(=O)c3nc4ccccc4[nH]3)o2)c(Br)c1,GI50,SK-MEL-2,4.27 µM
same,CC50,SK-MEL-2; [1],> 100 µM
same,TGI,SK-MEL-2; read-out: TGI,> 100 µM
same,CC50,SK-MEL-2; [2],> 100 µM
same,TGI,SK-MEL-2; read-out: pTGI,> 100 µM
same,GI50,OVCAR-3,2.63 µM
same,LC50,OVCAR-3; read-out: LC50,> 100 µM
same,TGI,OVCAR-3; read-out: TGI,6.98 µM
same,LC50,OVCAR-3; read-out: pLC50 (converted),> 100 µM
same,TGI,OVCAR-3; read-out: pTGI (converted),6.92 µM
same,GI50,IGROV-1,5.89 µM
same,LC50,IGROV-1; read-out: LC50,> 100 µM
same,TGI,IGROV-1; read-out: TGI,62.7 µM
same,LC50,IGROV-1; read-out: pLC50 (converted),> 100 µM
same,TGI,IGROV-1; read-out: pTGI (converted),63.1 µM
same,GI50,NCI-H522,2.88 µM
same,CC50,NCI-H522; [1],> 100 µM
same,TGI,NCI-H522; read-out: TGI,16.9 µM
same,CC50,NCI-H522; [2],> 100 µM
same,TGI,NCI-H522; read-out: pTGI (converted),17 µM
same,GI50,NCI-H460,3.98 µM
same,CC50,NCI-H460; [1],> 100 µM
same,TGI,NCI-H460; read-out: TGI,20.1 µM
same,CC50,NCI-H460; [2],> 100 µM
same,TGI,NCI-H460; read-out: pTGI (converted),20 µM
same,GI50,HT-29,19.1 µM
same,CC50,HT-29; [1],> 100 µM
same,TGI,HT-29; read-out: TGI,83.5 µM
same,CC50,HT-29; [2],> 100 µM
same,TGI,HT-29; read-out: pTGI (converted),83.2 µM
same,GI50,786-0,20.9 µM
same,LC50,786-0; read-out: LC50,> 100 µM
same,TGI,786-0; read-out: TGI,61.7 µM
same,LC50,786-0; read-out: pLC50 (converted),> 100 µM
same,TGI,786-0; read-out: pTGI (converted),61.7 µM
same,GI50,CAKI-1,20 µM
same,LC50,CAKI-1; read-out: LC50,> 100 µM
same,TGI,CAKI-1; read-out: TGI,> 100 µM
same,LC50,CAKI-1; read-out: pLC50 (converted),> 100 µM
same,TGI,CAKI-1; read-out: pTGI,> 100 µM
same,GI50,HCT-15,> 100 µM
same,CC50,HCT-15; [1],> 100 µM
same,TGI,HCT-15; read-out: TGI,> 100 µM
same,CC50,HCT-15; [2],> 100 µM
same,TGI,HCT-15; read-out: pTGI,> 100 µM
same,GI50,SK-OV-3,22.4 µM
same,LC50,SK-OV-3; read-out: LC50,> 100 µM
same,TGI,SK-OV-3; read-out: TGI,80.5 µM
same,LC50,SK-OV-3; read-out: pLC50 (converted),> 100 µM
same,TGI,SK-OV-3; read-out: pTGI (converted),81.3 µM
same,GI50,A498,0.661 µM
same,CC50,A498; [1],> 100 µM
same,TGI,A498; read-out: TGI,10.5 µM
same,CC50,A498; [2],> 100 µM
same,TGI,A498; read-out: pTGI (converted),10.5 µM
